The results in this text go back to ChEMBL document CHEMBL4411287, “Discovery and optimization of a series of 3-substituted indazole derivatives as multi-target kinase inhibitors for the treatment of lung squamous cell carcinoma” (Eur J Med Chem, 2019).

The nature of data set [1]: Half life in ICR(CD-1) mouse at 10 mg/kg, po administered via gavage by triple quadrupole mass spectrometric analysis. The following applies: in vivo. The data set is classed as ADME, organism-based. The method in brief:
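Oral gavage at 1 mg/mL in 1% Tween80/water to male ICR mice (18-22 g, n=3). Plasma sampled at 0.25, 0.5, 1, 2, 4, 8 and 24 h, protein precipitated with methanol:acetonitrile (1:1) containing internal standard, and quantified by UPLC-triple quadrupole MS. AUC and MRT were taken from per-animal time-concentration curves. Cmax is the maximum plasma level and Tmax the time to reach it.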

A short description of data set [2]: Tmax in ICR(CD-1) mouse at 10 mg/kg, po administered via gavage by triple quadrupole mass spectrometric analysis. The data set is classed as ADME, organism-based. The following applies: in vivo. The method in brief:
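Dosed by gavage at 1 mg/mL in 1% Tween80/water to male ICR mice, 18-22 g, n=3. Blood taken at 0.25, 0.5, 1, 2, 4, 8 and 24 h. Plasma precipitated with methanol:acetonitrile (1:1) containing internal standard, then UPLC-MS/MS on a C18 column with an ammonium acetate/formic acid–acetonitrile gradient. Tmax read directly from the data; MRT calculated per animal from concentration–time curves.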

Data set [3] concerns the target Macrophage colony-stimulating factor 1 receptor (Homo sapiens) (UniProt P07333). Kind of data set: Inhibition of CSF-1R (unknown origin) at 1000 nM relative to control.
Data set [4] has as its target Insulin-like growth factor 1 receptor (Homo sapiens) (UniProt P08069). Description: Inhibition of IGF1R (unknown origin) at 1000 nM relative to control. An outline of the steps:
(§1)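 Purified recombinant kinase domains run in ELISA on precoated poly(Glu,Tyr) 4:1 (20 µg/mL) with 10 µM ATP in 50 mM HEPES pH 7.4, 50 mM MgCl2, 0.5 mM MnCl2, 0.2 mM Na3VO4, 1 mM DTT; 1% DMSO control; 60 min at 37 °C. Phosphotyrosine read by PY99 antibody, HRP anti-mouse IgG, OPD/H2O2 at 490 nm; inhibition = [1−A490/A490control]×100%; two separate experiments.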

For data set [5], the target named is Tyrosine-protein kinase ABL1 (Homo sapiens) (UniProt P00519). Kind of data set: Inhibition of ABL (unknown origin) at 100 nM relative to control.
Data set [6] deals with ALK tyrosine kinase receptor (Homo sapiens) (UniProt Q9UM73). Kind of data set: Inhibition of ALK (unknown origin) at 100 nM relative to control.
Data set [7] deals with Proto-oncogene tyrosine-protein kinase Src (Homo sapiens) (UniProt P12931). Kind of data set: Inhibition of c-Src (unknown origin) at 100 nM relative to control. The method in brief: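 ELISA with purified recombinant kinase on plates precoated with poly(Glu,Tyr) 4:1 at 20 µg/mL. ATP 10 µM in HEPES pH 7.4 buffer with MgCl2, MnCl2, Na3VO4 and DTT. Run 60 min at 37 °C. Detected with anti-phosphotyrosine PY99, HRP secondary antibody and o-phenylenediamine, read at 490 nm. Inhibition % = [1 − A490/A490 control]×100. 1% DMSO as negative control.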

Data set [8] has as its target Macrophage colony-stimulating factor 1 receptor (Homo sapiens) (UniProt P07333). Description: Inhibition of CSF-1R (unknown origin) at 100 nM relative to control.
Data set [9] has as its target Cyclin-dependent kinase 6 (Homo sapiens) (UniProt Q00534). Kind of data set: Inhibition of CDK6 (unknown origin) at 100 nM relative to control.
In data set [10] the target is Receptor tyrosine-protein kinase erbB-4 (Homo sapiens) (UniProt Q15303). Description: Inhibition of ErbB4 (unknown origin) at 100 nM relative to control. The method in brief:
as §1

For data set [11], the target named is Fibroblast growth factor receptor 4 (Homo sapiens) (UniProt P22455). Description: Inhibition of FGFR4 (unknown origin) at 100 nM relative to control. The method in brief: as §1
Data set [12] concerns the target Insulin-like growth factor 1 receptor (Homo sapiens) (UniProt P08069). Kind of data set: Inhibition of IGF1R (unknown origin) at 100 nM relative to control. An outline of the steps:
as §1

The target in data set [13] is Platelet-derived growth factor receptor beta (Homo sapiens) (UniProt P09619). Kind of data set: Inhibition of PDGFR-beta (unknown origin) at 100 nM relative to control. An outline of the steps: as §1
Data set [14] deals with Receptor-type tyrosine-protein kinase FLT3 (Homo sapiens) (UniProt P36888). Kind of data set: Inhibition of FLT-3 (unknown origin) at 10 nM relative to control. An outline of the steps: as §1
Chain of Receptor-type tyrosine-protein kinase FLT3 (Homo sapiens) (P36888 whole entry): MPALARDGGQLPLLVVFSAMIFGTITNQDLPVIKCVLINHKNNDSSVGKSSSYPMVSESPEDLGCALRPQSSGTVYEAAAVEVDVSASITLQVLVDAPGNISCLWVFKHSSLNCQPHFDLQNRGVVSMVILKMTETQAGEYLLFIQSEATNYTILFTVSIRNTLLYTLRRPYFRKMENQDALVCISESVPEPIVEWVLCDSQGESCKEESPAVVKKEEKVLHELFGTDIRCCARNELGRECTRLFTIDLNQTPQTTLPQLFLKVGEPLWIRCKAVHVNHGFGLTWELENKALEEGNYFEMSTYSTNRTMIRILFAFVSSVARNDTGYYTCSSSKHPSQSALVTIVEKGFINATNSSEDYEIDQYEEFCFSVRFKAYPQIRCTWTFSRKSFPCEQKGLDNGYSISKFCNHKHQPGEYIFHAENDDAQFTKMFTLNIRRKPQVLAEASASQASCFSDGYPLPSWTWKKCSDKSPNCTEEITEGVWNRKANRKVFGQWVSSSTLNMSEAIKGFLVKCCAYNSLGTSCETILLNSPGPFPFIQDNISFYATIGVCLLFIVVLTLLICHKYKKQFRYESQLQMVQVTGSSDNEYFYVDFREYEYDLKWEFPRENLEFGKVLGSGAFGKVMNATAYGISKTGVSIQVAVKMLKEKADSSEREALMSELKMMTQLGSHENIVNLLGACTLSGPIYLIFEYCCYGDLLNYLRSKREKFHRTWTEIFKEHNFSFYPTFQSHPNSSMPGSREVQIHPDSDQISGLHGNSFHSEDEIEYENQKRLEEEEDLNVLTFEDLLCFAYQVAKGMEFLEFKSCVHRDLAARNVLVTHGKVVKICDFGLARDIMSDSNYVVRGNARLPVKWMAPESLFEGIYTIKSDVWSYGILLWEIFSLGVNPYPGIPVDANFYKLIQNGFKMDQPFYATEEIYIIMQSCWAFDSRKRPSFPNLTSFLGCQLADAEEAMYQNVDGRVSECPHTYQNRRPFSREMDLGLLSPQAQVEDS
For data set [15], the target named is Fibroblast growth factor receptor 2 (Homo sapiens) (UniProt P21802). Kind of data set: Inhibition of FGFR2 phosphorylation in human SNU-16 cells after 2 hrs by Western blot analysis. The class given is cell-based. An outline of the steps:
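SNU-16 cells exposed to compound for 2 h at 37 °C, lysed in 1× SDS sample buffer, resolved by 10% SDS-PAGE and blotted to nitrocellulose; probed for phospho-FGFR, FGFR2, phospho-ERK, ERK and GAPDH, then HRP anti-rabbit or anti-mouse IgG; enhanced chemiluminescence detection.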

Data set [16] has as its system T1, Discoidin domain-containing receptor 2 (Homo sapiens), Q16832 [I638F].
T1 sequence (whole entry): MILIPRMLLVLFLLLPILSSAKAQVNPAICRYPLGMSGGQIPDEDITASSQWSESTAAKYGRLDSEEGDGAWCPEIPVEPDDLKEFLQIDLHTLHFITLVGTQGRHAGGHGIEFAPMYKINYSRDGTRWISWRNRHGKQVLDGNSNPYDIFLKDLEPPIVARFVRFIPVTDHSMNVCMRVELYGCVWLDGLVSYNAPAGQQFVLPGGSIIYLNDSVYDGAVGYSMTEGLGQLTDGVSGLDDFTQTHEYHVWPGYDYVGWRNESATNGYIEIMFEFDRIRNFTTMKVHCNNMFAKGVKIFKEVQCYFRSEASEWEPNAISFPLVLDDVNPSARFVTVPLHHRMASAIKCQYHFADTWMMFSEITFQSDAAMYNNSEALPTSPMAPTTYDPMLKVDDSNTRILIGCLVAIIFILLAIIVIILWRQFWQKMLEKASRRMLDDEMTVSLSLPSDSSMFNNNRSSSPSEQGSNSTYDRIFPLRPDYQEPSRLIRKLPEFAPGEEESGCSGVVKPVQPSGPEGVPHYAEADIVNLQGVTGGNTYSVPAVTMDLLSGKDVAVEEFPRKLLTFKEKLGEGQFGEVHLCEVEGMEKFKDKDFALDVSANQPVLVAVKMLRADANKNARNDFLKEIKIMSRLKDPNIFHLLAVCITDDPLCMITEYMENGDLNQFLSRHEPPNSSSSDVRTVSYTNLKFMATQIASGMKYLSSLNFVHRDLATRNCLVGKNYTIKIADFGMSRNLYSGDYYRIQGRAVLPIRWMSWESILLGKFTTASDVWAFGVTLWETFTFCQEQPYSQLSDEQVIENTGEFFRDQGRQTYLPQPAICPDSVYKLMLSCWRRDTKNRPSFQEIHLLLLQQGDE
Kind of data set: Inhibition of DDR2 I638F mutant phosphorylation in human NCI-H2286 cells after 2 hrs by Western blot analysis. The data set is classed as cell-based. The method in brief:
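NCI-H2286 cells exposed to compound for 2 h at 37 °C and lysed in SDS sample buffer. Lysates run on 10% SDS-PAGE and blotted to nitrocellulose. Membranes probed for phospho- and total DDR2, ERK and Akt, with GAPDH as loading control, and detected by HRP secondary antibody and enhanced chemiluminescence.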

Data set [17] has as its target Voltage-gated inwardly rectifying potassium channel KCNH2 (Homo sapiens, UniProt Q12809). Description: Inhibition of human ERG by automated patch clamp electrophysiology assay. The method in brief:
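Automated patch clamp electrophysiology on the hERG channel.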

pIC50: −log10 of the molar value. A value given as a limit tells only on which side of the number the result lay.

Chain of Insulin-like growth factor 1 receptor (Homo sapiens) (P08069 31-736 limits assumed): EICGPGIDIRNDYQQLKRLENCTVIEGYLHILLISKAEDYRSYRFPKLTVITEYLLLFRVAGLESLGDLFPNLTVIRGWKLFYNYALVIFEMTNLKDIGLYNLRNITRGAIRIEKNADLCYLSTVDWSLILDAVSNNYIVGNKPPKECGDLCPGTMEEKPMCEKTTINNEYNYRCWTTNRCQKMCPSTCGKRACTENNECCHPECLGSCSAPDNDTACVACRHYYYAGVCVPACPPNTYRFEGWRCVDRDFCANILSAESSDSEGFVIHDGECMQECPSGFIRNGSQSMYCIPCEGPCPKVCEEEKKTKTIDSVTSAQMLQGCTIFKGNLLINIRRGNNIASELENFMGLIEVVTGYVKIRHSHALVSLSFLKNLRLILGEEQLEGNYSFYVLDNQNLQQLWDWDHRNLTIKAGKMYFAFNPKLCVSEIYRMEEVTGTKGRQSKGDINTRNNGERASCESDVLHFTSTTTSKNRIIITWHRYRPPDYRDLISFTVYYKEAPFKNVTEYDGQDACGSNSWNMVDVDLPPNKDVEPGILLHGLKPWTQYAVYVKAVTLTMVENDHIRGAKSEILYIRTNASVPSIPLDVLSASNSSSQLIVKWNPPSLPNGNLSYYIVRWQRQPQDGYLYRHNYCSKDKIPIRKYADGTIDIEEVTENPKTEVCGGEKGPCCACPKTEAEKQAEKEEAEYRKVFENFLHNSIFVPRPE
Chain of Insulin-like growth factor 1 receptor (Homo sapiens) (P08069 741-1367 limits assumed): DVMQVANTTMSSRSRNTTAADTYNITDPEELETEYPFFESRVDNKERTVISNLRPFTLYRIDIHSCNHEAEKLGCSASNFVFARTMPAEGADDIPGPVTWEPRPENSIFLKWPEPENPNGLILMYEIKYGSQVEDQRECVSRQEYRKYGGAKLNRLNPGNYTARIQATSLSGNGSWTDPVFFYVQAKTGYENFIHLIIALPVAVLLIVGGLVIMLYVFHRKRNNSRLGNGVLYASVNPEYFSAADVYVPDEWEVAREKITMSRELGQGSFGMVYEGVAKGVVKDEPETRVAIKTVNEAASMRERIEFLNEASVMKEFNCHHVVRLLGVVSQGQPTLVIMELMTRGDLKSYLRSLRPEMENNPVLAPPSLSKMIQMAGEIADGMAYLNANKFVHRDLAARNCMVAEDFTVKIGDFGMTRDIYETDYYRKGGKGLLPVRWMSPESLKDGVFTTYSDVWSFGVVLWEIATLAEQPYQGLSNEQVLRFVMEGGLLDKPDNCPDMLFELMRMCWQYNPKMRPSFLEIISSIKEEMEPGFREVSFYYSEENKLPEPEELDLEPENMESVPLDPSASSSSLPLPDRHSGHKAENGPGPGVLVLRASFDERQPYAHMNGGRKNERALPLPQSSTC
Chain of Macrophage colony-stimulating factor 1 receptor (Homo sapiens) (P07333 whole entry): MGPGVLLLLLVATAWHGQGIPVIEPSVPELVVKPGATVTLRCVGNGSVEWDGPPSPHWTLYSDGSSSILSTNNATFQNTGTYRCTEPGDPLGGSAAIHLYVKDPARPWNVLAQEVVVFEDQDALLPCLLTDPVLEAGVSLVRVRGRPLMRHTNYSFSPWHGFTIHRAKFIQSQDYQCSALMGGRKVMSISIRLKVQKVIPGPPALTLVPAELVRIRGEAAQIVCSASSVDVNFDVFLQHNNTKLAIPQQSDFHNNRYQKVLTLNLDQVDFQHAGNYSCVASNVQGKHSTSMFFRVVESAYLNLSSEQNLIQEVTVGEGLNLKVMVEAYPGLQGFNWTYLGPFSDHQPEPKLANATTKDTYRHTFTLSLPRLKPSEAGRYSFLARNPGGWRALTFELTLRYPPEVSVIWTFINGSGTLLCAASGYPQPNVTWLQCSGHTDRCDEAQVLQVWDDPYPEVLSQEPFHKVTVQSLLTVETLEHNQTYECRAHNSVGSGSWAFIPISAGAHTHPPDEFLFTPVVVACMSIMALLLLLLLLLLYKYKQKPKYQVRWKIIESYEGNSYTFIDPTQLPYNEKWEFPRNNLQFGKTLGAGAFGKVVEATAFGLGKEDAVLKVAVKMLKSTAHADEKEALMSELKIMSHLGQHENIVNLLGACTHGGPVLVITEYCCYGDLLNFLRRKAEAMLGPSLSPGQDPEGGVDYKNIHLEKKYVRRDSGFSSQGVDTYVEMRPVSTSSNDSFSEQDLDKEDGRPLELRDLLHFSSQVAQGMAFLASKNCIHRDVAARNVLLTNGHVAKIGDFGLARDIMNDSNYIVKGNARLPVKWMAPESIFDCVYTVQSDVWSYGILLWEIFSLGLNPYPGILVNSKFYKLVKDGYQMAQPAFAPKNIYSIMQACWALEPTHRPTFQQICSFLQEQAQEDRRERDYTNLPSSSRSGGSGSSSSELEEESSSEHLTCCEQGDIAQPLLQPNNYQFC
Chain of Voltage-gated inwardly rectifying potassium channel KCNH2 (Q12809 whole entry): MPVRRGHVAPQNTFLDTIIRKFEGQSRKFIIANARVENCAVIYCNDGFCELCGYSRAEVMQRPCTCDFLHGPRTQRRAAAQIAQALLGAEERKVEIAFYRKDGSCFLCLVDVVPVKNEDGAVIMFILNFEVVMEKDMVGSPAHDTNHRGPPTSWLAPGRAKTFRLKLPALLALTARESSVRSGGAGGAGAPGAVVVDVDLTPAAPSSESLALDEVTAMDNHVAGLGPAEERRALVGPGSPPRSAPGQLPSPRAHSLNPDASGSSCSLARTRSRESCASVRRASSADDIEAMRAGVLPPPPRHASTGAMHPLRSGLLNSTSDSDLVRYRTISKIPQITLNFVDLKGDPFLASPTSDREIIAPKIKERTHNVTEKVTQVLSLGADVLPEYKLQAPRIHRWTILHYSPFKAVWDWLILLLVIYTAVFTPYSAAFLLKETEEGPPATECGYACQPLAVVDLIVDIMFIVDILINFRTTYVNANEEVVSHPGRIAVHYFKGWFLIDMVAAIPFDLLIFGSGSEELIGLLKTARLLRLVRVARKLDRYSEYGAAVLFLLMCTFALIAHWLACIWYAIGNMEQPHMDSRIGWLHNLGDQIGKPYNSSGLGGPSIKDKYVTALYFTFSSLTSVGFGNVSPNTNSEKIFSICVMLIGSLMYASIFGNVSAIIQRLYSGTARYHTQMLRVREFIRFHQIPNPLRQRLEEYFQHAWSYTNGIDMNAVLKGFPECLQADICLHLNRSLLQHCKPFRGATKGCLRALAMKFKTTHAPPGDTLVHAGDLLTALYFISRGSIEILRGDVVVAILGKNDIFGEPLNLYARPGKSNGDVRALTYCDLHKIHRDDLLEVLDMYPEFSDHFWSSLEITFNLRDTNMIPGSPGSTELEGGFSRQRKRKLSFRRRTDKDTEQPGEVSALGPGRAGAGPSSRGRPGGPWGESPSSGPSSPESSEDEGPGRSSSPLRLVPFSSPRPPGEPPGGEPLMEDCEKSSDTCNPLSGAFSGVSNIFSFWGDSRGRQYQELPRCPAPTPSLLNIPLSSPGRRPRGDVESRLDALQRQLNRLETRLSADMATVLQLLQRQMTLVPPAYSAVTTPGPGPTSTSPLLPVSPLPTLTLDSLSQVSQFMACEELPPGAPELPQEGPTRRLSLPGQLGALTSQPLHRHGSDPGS
Chain of Cyclin-dependent kinase 6 (Homo sapiens) (Q00534 whole entry): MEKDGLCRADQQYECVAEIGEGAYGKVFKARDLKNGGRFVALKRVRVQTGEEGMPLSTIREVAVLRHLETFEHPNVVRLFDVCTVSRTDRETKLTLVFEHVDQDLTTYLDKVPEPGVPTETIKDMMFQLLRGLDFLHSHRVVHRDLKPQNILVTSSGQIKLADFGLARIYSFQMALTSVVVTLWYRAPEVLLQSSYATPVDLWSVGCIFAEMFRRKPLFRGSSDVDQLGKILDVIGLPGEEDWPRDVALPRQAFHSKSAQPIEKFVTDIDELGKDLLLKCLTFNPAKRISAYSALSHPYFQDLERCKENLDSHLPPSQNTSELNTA

`Cc1ccc(C(=O)Nc2cccc(C(F)(F)F)c2)cc1-c1ccc2c(-c3cnn(C4CC4)c3)n[nH]c2c1` gave a half-life in data set [1] of 3.05 h. Also, the time of peak concentration (Tmax) in data set [2] came out at 2 h. The inhibition in data set [3] was found to be 94.2%; in [4], 5.5%; in data set [5], 100%; in data set [6] it was 71.7%; in [7] it was 87.6%; in data set [8], 83.4%. The inhibition in data set [9] was 2.6%; in data set [10], 0%; in data set [11] it was 27.2%; in data set [12] it was 8.2%; in [13] it was 99.1%; in data set [14], 59.3%. Besides, the inhibition result in [15] and in data set [16] was “Dose-dependent effect” in each case. In [17], this molecule gave a pIC50 below 4.40.
